Laboratory results: ChEMBL document CHEMBL4373711, “Development of 3,5-Dinitrophenyl-Containing 1,2,4-Triazoles and Their Trifluoromethyl Analogues as Highly Efficient Antitubercular Agents Inhibiting Decaprenylphosphoryl-β-d-ribofuranose 2'-Oxidase” (J Med Chem, 2019)

How the values were obtained:
[1] = Genotoxicity in Salmonella typhimurium TA98 at 30 uM in presence of rat liver S9 fraction by Ames test; format: toxicity, subcellular; settings: salmonella enterica subsp. enterica serovar typhimurium, s9, 30 µM
How it was run: (§1)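 Microplate fluctuation Ames reverse-mutation test following kit instructions; TA98 detects frameshift and TA100 base-exchange mutations. Compound at 30 µM final with Aroclor-1254-induced rat liver S9 plus cofactors.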

[2] = Genotoxicity in Salmonella typhimurium TA100 at 30 uM in presence of rat liver S9 fraction by Ames test; format: toxicity, subcellular; settings: salmonella enterica subsp. enterica serovar typhimurium, s9, 30 µM; how it was run: as §1
[3] = Selectivity index, ratio of IC50 for human A431 cells to MIC>99 for antimycobacterial activity against Mycobacterium kansasii 6509/96 after 14 days; format: toxicity; settings: read-out: Selectivity Index
[4] = Selectivity index, ratio of IC50 for human HepG2 cells to MIC>99 for antimycobacterial activity against Mycobacterium kansasii 6509/96 after 21 days; format: toxicity; settings: read-out: Selectivity Index
[5] = Selectivity index, ratio of IC50 for human A431 cells to MIC>99 for antimycobacterial activity against Mycobacterium kansasii 6509/96 after 7 days; format: toxicity; settings: read-out: Selectivity Index
[6] = Selectivity index, ratio of IC50 for human A431 cells to MIC>99 for antimycobacterial activity against XDR Mycobacterium tuberculosis Praha 131 after 21 days; format: toxicity; settings: read-out: Selectivity Index
[7] = Selectivity index, ratio of IC50 for human HepG2 cells to MIC>99 for antimycobacterial activity against Mycobacterium kansasii 6509/96 after 7 days; format: toxicity; settings: read-out: Selectivity Index
[8] = Selectivity index, ratio of IC50 for human A431 cells to MIC>99 for antimycobacterial activity against Mycobacterium tuberculosis H37Rv CNCTC My 331/88 after 21 days; format: toxicity; settings: read-out: Selectivity Index
[9] = Selectivity index, ratio of IC50 for human A431 cells to MIC>99 for antimycobacterial activity against XDR Mycobacterium tuberculosis Praha 131 after 14 days; format: toxicity; settings: read-out: Selectivity Index
[10] = Selectivity index, ratio of IC50 for human A431 cells to MIC>99 for antimycobacterial activity against Mycobacterium kansasii CNCTC My 235/80 after 7 days; format: toxicity; settings: read-out: Selectivity Index
[11] = Selectivity index, ratio of IC50 for human HepG2 cells to MIC>99 for antimycobacterial activity against Mycobacterium tuberculosis H37Rv CNCTC My 331/88 after 21 days; format: toxicity; settings: read-out: Selectivity Index
How it was run: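 SI from HepG2 IC50 and M. tuberculosis MIC. HepG2 cells: DMEM + 10% FBS + 1 mM pyruvate, 10,000/well, 48 h treatment, 0.1% DMSO and 10% SDS controls, MTS absorbance at 490 nm.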

[12] = Selectivity index, ratio of IC50 for human HepG2 cells to MIC>99 for antimycobacterial activity against Mycobacterium avium CNCTC My 330/88 after 14 days; format: toxicity; settings: read-out: Selectivity Index
[13] = Selectivity index, ratio of IC50 for human A431 cells to MIC>99 for antimycobacterial activity against Mycobacterium kansasii 6509/96 after 21 days; format: toxicity; settings: read-out: Selectivity Index
[14] = Selectivity index, ratio of IC50 for human HepG2 cells to MIC>99 for antimycobacterial activity against Mycobacterium avium CNCTC My 330/88 after 21 days; format: toxicity; settings: read-out: Selectivity Index
[15] = Selectivity index, ratio of IC50 for human HepG2 cells to MIC>99 for antimycobacterial activity against Mycobacterium kansasii CNCTC My 235/80 after 7 days; format: toxicity; settings: read-out: Selectivity Index
[16] = Selectivity index, ratio of IC50 for human HepG2 cells to MIC>99 for antimycobacterial activity against Mycobacterium kansasii CNCTC My 235/80 after 21 days; format: toxicity; settings: read-out: Selectivity Index
[17] = Selectivity index, ratio of IC50 for human HepG2 cells to MIC>99 for antimycobacterial activity against Mycobacterium kansasii 6509/96 after 14 days; format: toxicity; settings: read-out: Selectivity Index
[18] = Selectivity index, ratio of IC50 for human A431 cells to MIC>99 for antimycobacterial activity against Mycobacterium kansasii CNCTC My 235/80 after 21 days; format: toxicity; settings: read-out: Selectivity Index
[19] = Selectivity index, ratio of IC50 for human A431 cells to MIC>99 for antimycobacterial activity against Mycobacterium tuberculosis H37Rv CNCTC My 331/88 after 14 days; format: toxicity; settings: read-out: Selectivity Index
[20] = Selectivity index, ratio of IC50 for human HepG2 cells to MIC>99 for antimycobacterial activity against Mycobacterium kansasii CNCTC My 235/80 after 14 days; format: toxicity; settings: read-out: Selectivity Index
[21] = Selectivity index, ratio of IC50 for human A431 cells to MIC>99 for antimycobacterial activity against Mycobacterium avium CNCTC My 330/88 after 14 days; format: toxicity; settings: read-out: Selectivity Index

O=[N+]([O-])c1cc(-c2nnc(SCc3ccccc3)n2Cc2ccccc2)cc([N+](=O)[O-])c1
Activity [1]: Non-Toxic | Activity [2]: Non-Toxic

O=[N+]([O-])c1cc(-c2nnc(SCc3ccccc3)n2Cc2ccccc2)cc(C(F)(F)F)c1
selectivity ratio at 336 h [3]: > 100 | selectivity ratio at 504 h [4]: > 100 | selectivity ratio at 168 h [5]: > 100 | selectivity ratio at 504 h [6]: > 100 | selectivity ratio at 168 h [7]: > 100 | selectivity ratio at 504 h [8]: > 100 | selectivity ratio at 336 h [9]: > 100 | selectivity ratio at 168 h [10]: > 100 | selectivity ratio at 504 h [11]: > 100 | selectivity ratio at 336 h [12]: > 100 | selectivity ratio at 504 h [13]: > 100 | selectivity ratio at 504 h [14]: > 100 | selectivity ratio at 168 h [15]: > 100 | selectivity ratio at 504 h [16]: > 100 | selectivity ratio at 336 h [17]: > 100 | selectivity ratio at 504 h [18]: > 100 | selectivity ratio at 336 h [19]: > 100 | selectivity ratio at 336 h [20]: > 100 | selectivity ratio at 336 h [21]: > 100
